# Rows were chosen to be rich in hits. Some 1.6% of all compounds tested hit in one or more screens of this group.
# SR-BI uptake up – activators of SR-BI mediated HDL lipid uptake. CHO ldlA[mSR-BI] cells, DiI-HDL uptake fluorescence, 3 h; 100 = double the neutral-control signal. activation, % at 12.5 µM. 320,000 compounds, 0.096% hits;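 active = mean replicate activation of at least 60% and every replicate at or above 60%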
#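 Assay system: LDL receptor-deficient CHO ldlA cells overexpressing murine SR-BI / Medium: BSA-supplemented, HEPES-buffered Ham's F12, pH 7.4 / Probe or stimulus: DiI-labelled HDL at 10 µg/mL final / Timing: compound with DiI-HDL co-incubation, 3 h at 37 °C / Technique: bottom-read cell fluorescence after medium removal, ex 550/em 595 nm / Measure: HDL uptake via cellular fluorescence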
# TAG inh – triacylglycerol accumulation inhibition. AID 651582. 230,000 compounds, 0.66% hits. inhibition, % at 12.5 µM. H9c2 cells, Nile Red lipid (TAG) fluorescence; cells loaded with 200 µM oleic acid;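 active = pattern-corrected inhibition of lipid staining of at least 50% with the nuclear-stain viability signal not falling by more than 50%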
# SR-BI HDL uptake – mouse SR-BI HDL lipid transfer inhibition. Q61009. 320,000 compounds, 0.96% hits. inhibition, % at 12.5 µM. ldlA[mSR-BI] CHO cells, DiI-HDL uptake fluorescence, 3 h;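 active = mean replicate inhibition of at least 70% and a set share of replicates each scoring 70 or more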
# Target sequence (Q61009 whole entry, looked up): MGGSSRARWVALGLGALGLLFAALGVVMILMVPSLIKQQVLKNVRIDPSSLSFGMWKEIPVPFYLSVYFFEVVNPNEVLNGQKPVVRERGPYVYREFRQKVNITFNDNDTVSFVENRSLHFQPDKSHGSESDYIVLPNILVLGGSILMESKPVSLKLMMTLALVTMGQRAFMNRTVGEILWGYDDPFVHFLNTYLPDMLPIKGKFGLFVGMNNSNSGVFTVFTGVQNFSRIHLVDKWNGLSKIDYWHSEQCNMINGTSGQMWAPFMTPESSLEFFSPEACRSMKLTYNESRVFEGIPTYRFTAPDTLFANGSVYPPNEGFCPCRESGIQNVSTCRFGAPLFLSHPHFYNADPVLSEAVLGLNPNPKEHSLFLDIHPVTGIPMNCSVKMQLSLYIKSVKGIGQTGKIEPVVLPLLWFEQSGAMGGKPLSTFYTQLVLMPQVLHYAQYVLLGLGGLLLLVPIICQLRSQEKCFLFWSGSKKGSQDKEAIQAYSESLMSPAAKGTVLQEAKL
# Vif inh – blocks HIV Vif function. inhibition, % at 7.49 µM. 340,000 compounds, 0.35% hits. HEK293T cells, Vif self-association by quenched fluorescence, imaging, 24 h; in the data active = inhibition above about 50%, passing the limit was not always enough
# Bfl-1 A1 inh – inhibitors of the anti-apoptotic protein A1, read as caspase activation. MEF A1-2A-BIM cells, Caspase-Glo 3/7 luminescence, 3 h; percent of clofoctol response, vehicle zero. caspase activation, % (no concentration beside the values). 330,000 compounds, 0.066% hits;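 active = over half of replicate activation scores above 10%, or exactly half above 10 with the replicate mean above 10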
# Hits are given with their value; - = inactive; ? = inconclusive; . = not tested or not shown.
SMILES,SR-BI uptake up,TAG inh,SR-BI HDL uptake,Vif inh,Bfl-1 A1 inh
Cc1ccccc1C(=O)N1CCN(c2ccc(NC(=O)c3cccnc3Cl)cc2)CC1,-,-,76.4,-,-
COc1ccc(NC(=O)c2cc3c(-c4ccc(OC)c(OC)c4)nn(C)c3s2)cc1OC,-,79,-,-,?
CCN(CC)S(=O)(=O)c1ccc2oc(C(=O)NCc3ccc(C)cc3)c(C)c2c1,-,.,75.7,-,-
COc1ccccc1NC(=O)Cn1c(O)c(N=NC(=O)c2ccccc2O)c2ccccc21,-,-,-,116,-
CCN(C[C@H]1N[C@@](CC)(C(=O)OC)[C@H]2C(=O)N(C)C(=O)[C@@H]12)C(=O)COC,-,-,-,-,.
Cc1cccc(NC(=S)N=Nc2c(O)[nH]c3ccccc23)c1,-,-,-,-,-
COc1ccc(C2=CSC(/N=C/c3ccc(F)cc3)=NN2)cc1,-,.,75,-,-
Cc1cc(C(F)(F)F)n2nc(-c3cnn(C)c3C(F)(F)F)cc2n1,-,-,-,67.6,-
Cc1cc(-c2csc(N)n2)c(C)n1-c1ccc(Cl)c(Cl)c1,-,.,70.2,.,-
CCOC(=O)N/N=C/c1ccc(OCCSc2ccc(Cl)cc2)c(OCC)c1,-,.,74,-,-
CCOc1ccccc1/C=C/c1onc(C)c1S(=O)(=O)N1CCC(C(=O)N2CCCCCC2)CC1,-,.,92.1,-,-
COc1cc2sc3ccc(-c4ccc5[nH]ccc5c4)cc3c(=O)c2cc1OC,-,-,75,-,-
O=c1c2ccccc2nc(COc2ccccc2)n1/N=C/c1cc([N+](=O)[O-])ccc1O,-,.,130.2,-,-
COc1ccc(/C=N/c2c(-c3ccc(OC)cc3)nc3n2CCS3)cc1,-,.,-,-,-
CC1(C)CC(=O)C2=C(C1)OC(=O)CC2c1cccs1 (configuration not stated),.,-,.,-,-
Cc1cc(C)c(C)c(OC(=O)c2sc(Cl)nc2C)c1,-,.,-,-,-
O=C(N/N=C/c1ccncc1)c1nn(Cc2ccccc2)c(=O)c2ccccc12,-,-,-,-,-
CNCC(=O)N(CC(C)C)c1c(N)n(CC(C)C)c(=O)[nH]c1=O,-,-,-,-,-
COc1ccc(C(=O)CN2Cc3ccccc3C2=N)cc1,-,-,-,-,-
Nc1nnn(CC(=O)N/N=C/c2cccc(Cl)c2)n1,-,-,-,60.5,-
O=C(N/N=C/c1cc(Br)ccc1O)c1ccccc1Cl,-,.,84.2,-,-
O=C1Nc2ccccc2SC1=Cc1ccccc1,.,-,.,-,.
COc1ccc(/C=N/NC(=O)c2cccc([N+](=O)[O-])c2)cc1O,-,-,-,-,-
CCCn1c(=O)c2[nH]c(-c3ccc(OCC(=O)Nc4ccc(C#N)cc4)cc3)nc2n(CCC)c1=O,-,-,-,94,-
Fc1ccc(/C=N/c2c(-c3ccc(F)cc3)nc3n2CCS3)cc1,-,-,77.5,-,-
SMILES,SR-BI uptake up,TAG inh,SR-BI HDL uptake,Vif inh,Bfl-1 A1 inh
Cc1ccc(NS(=O)(=O)c2c(C)[nH]c(C)c2C(=O)N2CCCCC2)cc1F,.,.,-,-,-
Cc1ccc(C(=O)NCCCN2CCOCC2)c(Cl)c1,-,.,-,-,-
Cc1cccc(C)c1-n1c(C)cc(/C=N/NC(=O)CSc2ncccn2)c1C,-,.,-,-,-
COc1cc(NC(=O)c2ccc(C)cc2C)ccc1NC(=O)c1cc2ccccc2o1,-,.,-,-,15
CC(C)[C@H](NC(=O)c1ccccc1F)C(=O)Nc1ccc2c(c1)OCO2,-,-,-,-,-
COc1ccc(NC(=O)CSc2nnc(NC(=O)C3CCC3)s2)c(OC)c1,.,.,.,-,-
COc1ccc(/C=C2\CN(Cc3ccccc3)C/C(=C\c3ccc(OC)c(O)c3)C2=O)cc1O,-,.,-,59.4,-
CC(C)=CC(=O)OCc1csc(CC(=O)Nc2ccccc2C)n1,-,-,-,.,-
Cc1ccc(C(=O)/C=C/C(=O)c2ccc(C)cc2)cc1,-,-,-,-,9.9
CCOC(=O)c1c(NC(=O)C2=C(C)NC(=S)NC2c2ccc(F)cc2)sc(C)c1C (configuration not stated),-,.,71,-,-
c1ccc(COCCC2CO2)cc1 (configuration not stated),.,.,.,.,-
NC(=S)N/N=C/c1ccc(-c2ccc([N+](=O)[O-])cc2)o1,-,-,71.2,-,-
CCCn1c(N)c(C(=O)CN(C)CC(=O)Nc2c(Cl)cccc2Cl)c(=O)[nH]c1=O,-,-,-,-,-
Cc1cc(NC(=O)c2cccnc2)ccc1NC(=O)c1cc2ccccc2o1,-,.,-,-,-
COc1cc(NC(=O)c2ccc(C)cc2)ccc1NC(=O)c1cc2ccccc2o1,-,.,-,-,-
COc1cc(C(=O)OCCCN2CCCN(CCCOC(=O)c3cc(OC)c(OC)c(OC)c3)CC2)cc(OC)c1OC,-,-,81,-,-
CCCN1C(=O)/C(=C/C=C2\N(CC)c3ccccc3C2(C)C)SC1=S,-,-,-,-,-
CCOc1ccc(C(=O)NCC(=O)NCCSc2ccc(Br)cc2)cc1OCC,-,-,87.3,-,.
Oc1ccc(C[C@H]2CNC(=S)N2CC2CCCN2C[C@H](Cc2ccc(O)cc2)N2C[C@H](Cc3ccccc3)N(CC3CCCCCC3)C2=S)cc1 (some centres not stated),67.9,-,-,-,.
COC(=O)c1c(NC(=S)Nc2ccccc2Cl)sc(C)c1C,-,.,74.9,-,-
Cc1ccc(NC(=O)C2(C)CCN2Cc2ccc(OC(C)C)cc2)cc1 (configuration not stated),.,-,.,-,.
OCCC1CN(Cc2cccc(-n3cccn3)c2)CCN1Cc1ccccc1 (configuration not stated),-,-,-,-,-
Cc1cc(C)cc(C(=O)OCC(=O)Nc2ncccn2)c1,-,-,-,56,-
Cc1ccc(C(=O)N/N=C\C=C\c2ccc(Br)cc2)cn1,-,.,-,-,-
CC(C)C(NC(=O)c1ccc(Cl)c([N+](=O)[O-])c1)C(=O)NCc1ccccn1 (configuration not stated),-,-,-,-,-
SMILES,SR-BI uptake up,TAG inh,SR-BI HDL uptake,Vif inh,Bfl-1 A1 inh
CCOC(=O)C1CCN(S(=O)(=O)c2cccc(-c3cn4cccnc4n3)c2)CC1,-,.,-,-,-
Cn1c(CSc2ncn[nH]2)nc2ccccc21,68,-,-,-,-
O=C(COn1nnc2ccc(S(=O)(=O)N3CCOCC3)cc21)Nc1c(F)c(F)c(F)c(F)c1F,-,-,-,-,-
CC(C)(C)c1ccc2c(c1)OC(C(=O)N/N=C\c1ccncc1)CO2 (configuration not stated),-,-,-,-,-
COc1ccccc1N1C(=O)c2cccc3c(Cl)ccc(c23)C1=O,-,.,-,-,7.8
COc1ccc(-c2cc(=Nc3c(C)n(C)n(-c4ccccc4)c3=O)c3ccccc3o2)cc1,-,-,-,-,-
O=C(/C=C\c1ccccc1[N+](=O)[O-])Nc1ccccc1,-,-,-,-,-
COc1ccc(-c2nnc(SCc3nc4ccccc4c(=O)[nH]3)o2)cc1,.,-,.,52,-
CCN(CCO)Cc1csc2ccc(C(C)(C)C)cc12,-,.,-,-,-
C=CCN1C(=O)C(CC(=O)Nc2ccccc2F)S/C1=N\c1nccs1 (configuration not stated),-,-,84,-,-
COC(=O)c1c(NC(=O)CSc2nnc(CNc3ccc(Cl)cc3)o2)sc(C)c1C,-,.,-,72,-
CC(C)(C)NC(=O)CN(Cc1ccc(F)cc1)C(=O)Cn1nnc(-c2ccc(F)cc2)n1,-,-,-,58,-
